Results taken from ChEMBL document CHEMBL3352188, “Synthesis, antimicrobial and molecular docking studies of enantiomerically pure N-alkylated β-amino alcohols from phenylpropanolamines” (2014).

Tests used:
[1] = test system: Klebsiella aerogenes; assay: Antimicrobial activity against Enterobacter aerogenes MTCC 111 at 1 mg/disc after 24 hrs by disc diffusion assay; format: functional
Method in brief: (§1)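 Disc diffusion on Mueller Hinton agar. Inoculum was grown in MHB for 24 h at 37 °C, swabbed onto the plates and dried for 10 min. Discs with 1 mg compound were left 30 min at room temperature for diffusion, then incubated at 37 °C for 24 h. Inhibition zone was read in mm; run twice. Solvent was the negative control, streptomycin the positive control.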

[2] = test system: Micrococcus luteus; assay: Antimicrobial activity against Micrococcus luteus MTCC 106 at 1 mg/disc after 24 hrs by disc diffusion assay; format: functional; method in brief: as §1
[3] = test system: Micrococcus luteus; assay: Bactericidal activity against Micrococcus luteus MTCC 106 after 24 hrs by two fold dilution method; format: functional; conditions: MTCC 106, 24 h
Method in brief: (§2)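 Tubes held 5 mL MHB with two-fold dilutions from 1000 to 7.81 µg/mL and were inoculated with 5 × 10^5 to 1 × 10^6 cells in 0.1 mL MHB, incubated without shaking. Turbidity was checked at 20 h, tubes vortexed and re-incubated 4 h.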

[4] = test system: Shigella flexneri; assay: Bactericidal activity against Shigella flexneri MTCC 1457 after 24 hrs by two fold dilution method; format: functional; conditions: MTCC 1457, 24 h; method in brief: as §2
[5] = test system: Micrococcus luteus; assay: Antimicrobial activity against Micrococcus luteus MTCC 106 after 24 hrs by two fold dilution method; format: functional; conditions: MTCC 106, 24 h
Method in brief: (§3)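 Broth two-fold serial dilution in 96-well plates from 1000 to 7.81 µg/mL, compound in DMSO (2%). Inoculum was grown in MHB for 24 h at 37 °C; plates were incubated 24 h at 37 °C. 5 µL of broth was spotted onto MHA; MIC was the lowest concentration with no visible growth on agar. Streptomycin was the positive control.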

[6] = test system: Salmonella typhimurium; assay: Antimicrobial activity against Salmonella typhimurium MTCC 1251 at 1 mg/disc after 24 hrs by disc diffusion assay; format: functional, Salmonella enterica subsp. enterica serovar Typhimurium; method in brief: as §1
[7] = test system: Staphylococcus aureus; assay: Antimicrobial activity against Staphylococcus aureus MTCC 96 at 1 mg/disc after 24 hrs by disc diffusion assay; format: functional; method in brief: as §1
[8] = test system: Proteus vulgaris; assay: Bactericidal activity against Proteus vulgaris MTCC 1771 after 24 hrs by two fold dilution method; format: functional; conditions: MTCC 1771, 24 h; method in brief: as §2
[9] = test system: Bacillus subtilis; assay: Bactericidal activity against Bacillus subtilis MTCC 441 after 24 hrs by two fold dilution method; format: functional; conditions: MTCC 441, 24 h; method in brief: as §2
[10] = test system: Candida albicans; assay: Fungicidal activity against Candida albicans MTCC 227 after 48 to 72 hrs by two fold dilution method; format: functional
[11] = test system: Klebsiella aerogenes; assay: Bactericidal activity against Enterobacter aerogenes MTCC 111 after 24 hrs by two fold dilution method; format: functional; conditions: MTCC 111, 24 h; method in brief: as §2
[12] = test system: Staphylococcus aureus; assay: Bactericidal activity against Staphylococcus aureus MTCC 96 after 24 hrs by two fold dilution method; format: functional; conditions: MTCC 96, 24 h; method in brief: as §2
[13] = test system: Pseudomonas aeruginosa; assay: Bactericidal activity against Pseudomonas aeruginosa MTCC 741 after 24 hrs by two fold dilution method; format: functional; conditions: MTCC 741, 24 h; method in brief: as §2
[14] = test system: Staphylococcus aureus; assay: Antimicrobial activity against Staphylococcus aureus MTCC 96 after 24 hrs by two fold dilution method; format: functional; conditions: MTCC 96, 24 h; method in brief: as §3
[15] = test system: Salmonella enterica subsp. enterica serovar Paratyphi B; assay: Antimicrobial activity against Salmonella paratyphi B at 1 mg/disc after 24 hrs by disc diffusion assay; format: functional; method in brief: as §1
[16] = test system: Staphylococcus aureus; assay: Antimicrobial activity against methicillin-resistant Staphylococcus aureus MTCC 96 after 24 hrs by two fold dilution method; format: functional; conditions: MTCC 96, 24 h; method in brief: as §3
[17] = test system: Klebsiella pneumoniae; assay: Antimicrobial activity against Klebsiella pneumoniae MTCC 109 at 1 mg/disc after 24 hrs by disc diffusion assay; format: functional; method in brief: as §1
[18] = test system: Proteus vulgaris; assay: Antimicrobial activity against Proteus vulgaris MTCC 1771 after 24 hrs by two fold dilution method; format: functional; conditions: MTCC 1771, 24 h; method in brief: as §3
[19] = test system: Bacillus subtilis; assay: Antimicrobial activity against Bacillus subtilis MTCC 441 at 1 mg/disc after 24 hrs by disc diffusion assay; format: functional; method in brief: as §1
[20] = test system: Pseudomonas aeruginosa; assay: Antimicrobial activity against Pseudomonas aeruginosa MTCC 741 after 24 hrs by two fold dilution method; format: functional; conditions: MTCC 741, 24 h; method in brief: as §3
[21] = test system: Klebsiella pneumoniae; assay: Bactericidal activity against Klebsiella pneumoniae MTCC 109 after 24 hrs by two fold dilution method; format: functional; conditions: MTCC 109, 24 h; method in brief: as §2
[22] = test system: Candida albicans; assay: Antimicrobial activity against Candida albicans MTCC 227 at 1 mg/disc after 24 hrs by disc diffusion assay; format: functional
[23] = test system: Bacillus subtilis; assay: Antimicrobial activity against Bacillus subtilis MTCC 441 after 24 hrs by two fold dilution method; format: functional; conditions: MTCC 441, 24 h; method in brief: as §3
[24] = test system: Malassezia pachydermatis; assay: Antimicrobial activity against Malassezia pachydermatis after 48 to 72 hrs by two fold dilution method; format: functional
Method in brief: (§4)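 Yeast was grown in Sabouraud dextrose broth at 28 °C for 48 h and tested per CLSI reference methods. Two-fold serial dilutions from 1000 to 7.81 µg/mL, compound in DMSO (2%), in 96-well plates, incubated 48–72 h at 28 °C. MIC was the lowest concentration with no visible fungal growth. Ketoconazole was the positive control.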

[25] = test system: Pseudomonas aeruginosa; assay: Antimicrobial activity against Pseudomonas aeruginosa MTCC 741 at 1 mg/disc after 24 hrs by disc diffusion assay; format: functional; method in brief: as §1
[26] = test system: Shigella flexneri; assay: Antimicrobial activity against Shigella flexneri MTCC 1457 after 24 hrs by two fold dilution method; format: functional; conditions: MTCC 1457, 24 h; method in brief: as §3
[27] = test system: Malassezia pachydermatis; assay: Antimicrobial activity against Malassezia pachydermatis at 1 mg/disc after 24 hrs by disc diffusion assay; format: functional
[28] = test system: Klebsiella pneumoniae; assay: Antimicrobial activity against Klebsiella pneumoniae MTCC 109 after 24 hrs by two fold dilution method; format: functional; conditions: MTCC 109, 24 h; method in brief: as §3
[29] = test system: Proteus vulgaris; assay: Antimicrobial activity against Proteus vulgaris MTCC 1771 at 1 mg/disc after 24 hrs by disc diffusion assay; format: functional; method in brief: as §1
[30] = test system: Salmonella typhimurium; assay: Bactericidal activity against Salmonella typhimurium MTCC 1251 after 24 hrs by two fold dilution method; format: functional, Salmonella enterica subsp. enterica serovar Typhimurium; conditions: Salmonella enterica, MTCC 1251, 24 h; method in brief: as §2
[31] = test system: Salmonella enterica subsp. enterica serovar Paratyphi B; assay: Bactericidal activity against Salmonella paratyphi B after 24 hrs by two fold dilution method; format: functional; method in brief: as §2
[32] = test system: Staphylococcus aureus; assay: Antimicrobial activity against […] Staphylococcus aureus MTCC 96 at 1 mg/disc after 24 hrs by disc diffusion assay; format: functional; method in brief: as §1
[33] = test system: Salmonella typhimurium; assay: Antimicrobial activity against Salmonella typhimurium MTCC 1251 after 24 hrs by two fold dilution method; format: functional, Salmonella enterica subsp. enterica serovar Typhimurium; conditions: Salmonella enterica, MTCC 1251, 24 h; method in brief: as §3
[34] = test system: Malassezia pachydermatis; assay: Fungicidal activity against Malassezia pachydermatis after 48 to 72 hrs by two fold dilution method; format: functional
[35] = test system: Candida albicans; assay: Antimicrobial activity against Candida albicans MTCC 227 after 48 to 72 hrs by two fold dilution method; format: functional; method in brief: as §4
[36] = test system: Salmonella enterica subsp. enterica serovar Paratyphi B; assay: Antimicrobial activity against Salmonella paratyphi B after 24 hrs by two fold dilution method; format: functional; method in brief: as §3
[37] = test system: Staphylococcus aureus; assay: Bactericidal activity against methicillin-resistant Staphylococcus aureus MTCC 96 after 24 hrs by two fold dilution method; format: functional; conditions: MTCC 96, 24 h; method in brief: as §2
[38] = test system: Klebsiella aerogenes; assay: Antimicrobial activity against Enterobacter aerogenes MTCC 111 after 24 hrs by two fold dilution method; format: functional; conditions: MTCC 111, 24 h; method in brief: as §3
[39] = test system: Shigella flexneri; assay: Antimicrobial activity against Shigella flexneri MTCC 1457 at 1 mg/disc after 24 hrs by disc diffusion assay; format: functional; method in brief: as §1

SMILES | inhibition zone (IZ) [1] [mm] | inhibition zone (IZ) [2] [mm] | MBC [3] [µg/mL] | MBC [4] [µg/mL] | MIC [5] [µg/mL] | inhibition zone (IZ) [6] [mm] | inhibition zone (IZ) [7] [mm] | MBC [8] [µg/mL] | MBC [9] [µg/mL] | MFC [10] [µg/mL] | MBC [11] [µg/mL] | MBC [12] [µg/mL] | MBC [13] [µg/mL] | MIC [14] [µg/mL] | inhibition zone (IZ) [15] [mm] | MIC [16] [µg/mL] | inhibition zone (IZ) [17] [mm] | MIC [18] [µg/mL] | inhibition zone (IZ) [19] [mm] | MIC [20] [µg/mL] | further results
C[C@H](N[C@H](C)[C@@H](O)c1ccccc1)c1ccccc1.Cl | 14 | 15 | 125 | 500 | 125 | 12 | 15 | 500 | 62.5 | 125 | 250 | 250 | 500 | 125 | 13 | 125 | 15 | 250 | 16 | 250 | MBC [21]: 250 µg/mL; inhibition zone (IZ) [22]: 15 mm; MIC [23]: 62.5 µg/mL; MIC [24]: 125 µg/mL; inhibition zone (IZ) [25]: 10 mm; MIC [26]: 250 µg/mL; inhibition zone (IZ) [27]: 14 mm; MIC [28]: 125 µg/mL; inhibition zone (IZ) [29]: 13 mm; MBC [30]: 250 µg/mL; MBC [31]: 500 µg/mL; inhibition zone (IZ) [32]: 14 mm; MIC [33]: 250 µg/mL; MFC [34]: 125 µg/mL; MIC [35]: 125 µg/mL; MIC [36]: 250 µg/mL; MBC [37]: 125 µg/mL; MIC [38]: 125 µg/mL; inhibition zone (IZ) [39]: 12 mm
COc1ccc([C@@H](C)N[C@@H](C)[C@H](O)c2ccccc2)cc1.Cl | 14 | 15 | 250 | 31.2 | 125 | 13 | 15 | 62.5 | 250 | 62.5 | 125 | 250 | 250 | 125 | 16 | 125 | 18 | 62.5 | 14 | 125 | MBC [21]: 125 µg/mL; inhibition zone (IZ) [22]: 17 mm; MIC [23]: 125 µg/mL; MIC [24]: 62.5 µg/mL; inhibition zone (IZ) [25]: 15 mm; MIC [26]: 31.2 µg/mL; inhibition zone (IZ) [27]: 18 mm; MIC [28]: 62.5 µg/mL; inhibition zone (IZ) [29]: 17 mm; MBC [30]: 500 µg/mL; MBC [31]: 125 µg/mL; inhibition zone (IZ) [32]: 15 mm; MIC [33]: 250 µg/mL; MFC [34]: 62.5 µg/mL; MIC [35]: 62.5 µg/mL; MIC [36]: 125 µg/mL; MBC [37]: 250 µg/mL; MIC [38]: 125 µg/mL; inhibition zone (IZ) [39]: 18 mm
COc1ccc([C@H](C)N[C@H](C)[C@@H](O)c2ccccc2)cc1.Cl | 18 | 19 | 125 | 125 | 62.5 | 14 | 17 | 125 | 125 | 62.5 | 125 | 125 | 250 | 62.5 | 17 | 62.5 | 17 | 62.5 | 18 | 125 | MBC [21]: 125 µg/mL; inhibition zone (IZ) [22]: 16 mm; MIC [23]: 62.5 µg/mL; MIC [24]: 62.5 µg/mL; inhibition zone (IZ) [25]: 14 mm; MIC [26]: 62.5 µg/mL; inhibition zone (IZ) [27]: 19 mm; MIC [28]: 62.5 µg/mL; inhibition zone (IZ) [29]: 18 mm; MBC [30]: 250 µg/mL; MBC [31]: 250 µg/mL; inhibition zone (IZ) [32]: 18 mm; MIC [33]: 125 µg/mL; MFC [34]: 62.5 µg/mL; MIC [35]: 62.5 µg/mL; MIC [36]: 125 µg/mL; MBC [37]: 125 µg/mL; MIC [38]: 62.5 µg/mL; inhibition zone (IZ) [39]: 17 mm
